Test results published in the EternaBench riboswitch data.

Test system: MS2 coat protein
Test: apparent Kd, MS2 coat protein; higher = weaker binding; RNA-MaP array; FMN 200 µM where present
Procedure, shortened: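 In 100 mM Tris-HCl pH 7.5, 80 mM KCl, 4 mM MgCl2, BSA, DTT, yeast tRNA and Tween-20, SNAP-549-labelled MS2 coat protein was titrated from 0.7 or 1.5 nM, doubling to 3 µM, over designs transcribed by stalled E. coli RNA polymerase on Illumina sequencing-chip clusters. This was done first without ligand, then with ligand held constant. After green signal was normalised to red-channel RNA signal and control-cluster median Fmax, the apparent Kd was taken as the median of filtered per-cluster binding-curve fits.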

[1] = designed as: ON switch for flavin mononucleotide, no ligand
[2] = ligand present: flavin mononucleotide, designed as: ON switch for flavin mononucleotide
[3] = designed as: OFF switch for flavin mononucleotide, no ligand
[4] = ligand present: flavin mononucleotide, designed as: OFF switch for flavin mononucleotide

Sequence | apparent Kd [1] | apparent Kd [2] | apparent Kd [3] | apparent Kd [4]
GCAUACAUUCGAGGAUAUCGGUGAACAAAUUAACGAGAAGGCGAUAUAAUGUUUAAUCUUAUAAACAUGAGGAUCACCCAUGUA | 0.0769 µM | 0.0312 µM |  | 
ACAUGCAAGUAGAAGGUCGGAUAUUUUGAUAACGAAGGAUAUACAGAAUCAUAUCCACAUGAUAACAUGAGGAUCACCCAUGUA |  |  | 0.0152 µM | 0.015 µM
AAUUCACAUGAGGAUCACCCAUGUGAGGAUAUGGUUUCGCUGGCCGUAGCCAGUGGAACCAGAAGGCGCGUGAU |  |  | 0.0565 µM | 0.0652 µM
AAAAAAAAAAGACAGGAUAUACAAUAUAUUACAUGAGGAUCACCCAUGUUUUUUUUUUAAUUAAAGUAGAAGGGUCAAAAAAAAAA | 0.0522 µM | 0.04 µM |  | 
CACCGUUAAAGAGGAUAUCGUACAUGAGGAUCACCCAUGUAAUAAAUGAGAAUUUCGGAUGUAUGCGAGAAGGCUUAAAUCGGC |  |  | 0.0529 µM | 0.0483 µM
AUCAGCUCGUCAGGAUAUACGUCACUGCUUCGGCAGUGUGGUAAGAUCACAUGAGGAUCACCCAUGUAGAAGGGACGAGCUGAU |  |  | 0.0384 µM | 0.754 µM
GAAAAGGUAGGAUAUACGAAAAAAAAGGGUAGAAAAAAUACACAUGAGGAUCACCCAUGUAGAAGGACCAAAAG |  |  | 0.0315 µM | 0.13 µM
AGGAGGUUAGGAUAUGCUGCUCGUCACUUGCGUGAUGAGUAGCAGAAGGAACAUGAGGAUCACCCAUGUAAAAA |  |  | 0.0302 µM | 0.0319 µM
AAAAAGUCAGGAUAUAGCAAAGGUCACGAAAGUGACAAAGGCUAGAAGGGACAUGAGGAUCACCCAUGUAAAAA |  |  | 0.031 µM | 0.0391 µM
GUCAGCUCGUGAGGAUAUACAACACUGCUUCGGCAGUGUGUUAAGAUCACAUGAGGAUCACCCAUGUAGAAGGCACGAGCUGAU |  |  | 0.00769 µM | 0.0889 µM
UAGGUUCGAGGAUAUACAUAGAUACAGAUACAUGUAGACGUACAUGAGGAUCACCCAUGUAGAAGGCGAAUAUA |  |  | 0.0809 µM | 0.186 µM
GGUACUCAAAGAGUACAAGAAAGAACAUGAGGAUCACCCAUGUAGGAUAUGCUACUCAAAGAGUAGCAGAAGGACAUGUGCAGC |  |  | 0.0306 µM | 0.103 µM
AUCAGCUCGUCAGGAUAUACAUCACUGCUUCGGCAGUGUAUUAAGAUUACAUGAGGAUCACCCAUGUAGAAGGGACGAGCUGAU |  |  | 0.0173 µM | 0.0208 µM
CUCAAACAUGAGGAUCACCCAUGUGUUGUCAUGGGAGGAUAUCCCAGUUCGUUGUCGUCGGGAGAAGGCCUAUGUC | 0.065 µM | 0.0293 µM |  | 
GCUCUGGCAUGAGGAUAUGGUCAGCUUUGCUGACCAGAAGGCAUGUCAAUAGACAUGAGGAUCACCCAUGUAGUUAACAGAGCA | 0.538 µM | 0.0373 µM |  | 
UUGUUACAUGAGGAUCACCCAUGUGAGGAUAUGUGUAUCCCUAAAAAAGUGUGGGACCACAGAAGGUACUUGGA |  |  | 0.0546 µM | 0.0681 µM
CAGUAGAUCCGAGGAUAUACAAUCCGGAAACGGUACAUGAGGAUCACCCAUGUAGAAGGCGGAUCUACAGGUACUAAAGUACCU |  |  | 0.00556 µM | 0.00831 µM
CAAAGGGAAGGAUAUACAUCAGGCGACCUGGUGGGCACCUAACAUGAGGAUCACCCAUGUAGAAGGUCCAGGGA |  |  | 0.0224 µM | 0.0149 µM
UCCUUACAUGAGGAUCACCCAUGUCAGGAUAUCUCCACACUGCGCUUGCGCAGUGUAUAGAGAAGGGACGGGCU |  |  | 0.0342 µM | 0.0262 µM
UUGGACGUCGUAGGAUAUGUAGGAUAUUCCUACAUGAGGAUCACCCAUGUUGACAUGGAAGAAGGACAAAAGGACGAUGUCCAU | 0.377 µM | 0.00905 µM |  | 
